What was measured:
Histone deacetylase 8 = biological target: T1, Histone deacetylase 8 (Homo sapiens, UniProt Q9BY41); assay: Inhibition of HDAC8 using fluorogenic Boc-Lys (acetyl)-AMC as substrate after 30 mins by fluorescence assay
T1 sequence (Q9BY41 whole entry): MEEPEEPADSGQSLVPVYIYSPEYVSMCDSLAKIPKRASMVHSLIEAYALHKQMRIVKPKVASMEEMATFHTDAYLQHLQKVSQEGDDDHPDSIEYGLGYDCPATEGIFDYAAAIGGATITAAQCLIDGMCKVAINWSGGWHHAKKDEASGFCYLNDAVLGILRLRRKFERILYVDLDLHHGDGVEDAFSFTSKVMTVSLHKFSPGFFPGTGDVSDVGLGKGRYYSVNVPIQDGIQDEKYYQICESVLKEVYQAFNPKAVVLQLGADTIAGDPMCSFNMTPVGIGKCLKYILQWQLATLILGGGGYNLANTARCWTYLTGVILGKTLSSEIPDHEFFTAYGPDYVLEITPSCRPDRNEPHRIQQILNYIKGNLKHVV
Summary of the method: (§1)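 Enzyme (HeLa nuclear extract or HDAC8, the latter expressed and purified in-house) preincubated 5 min with graded compound concentrations. Substrate added and run for 30 min at 37 °C, then stopped with a trypsin/TSA developer for 20 min at 37 °C. Fluorescence read at ex 390/em 460 nm. Inhibition was taken relative to control wells, IC50 by regression. Mean ± SD of ≥3 determinations.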

MDA-MB-231 = assay: Antiproliferative activity against human MDA-MB-231 cells after 48 hrs by MTT assay; assay type: functional, cell-based; details: MDA-MB-231, 48 h
A549 = assay: Antiproliferative activity against human A549 cells after 48 hrs by MTT assay; assay type: functional, cell-based; details: A549, 48 h
HCT-116 = assay: Antiproliferative activity against human HCT116 cells after 48 hrs by MTT assay; assay type: functional, cell-based; details: HCT-116, 48 h
Histone deacetylase = assay: Inhibition of HDAC in human HeLa cell nuclear extract using fluorogenic Boc-Lys (acetyl)-AMC as substrate after 30 mins fluorescence assay; assay type: protein assay; summary of the method: as §1

| SMILES | IC50 (Histone deacetylase 8) [µM] | IC50 (MDA-MB-231) [µM] | IC50 (A549) [µM] | IC50 (HCT-116) [µM] | IC50 (Histone deacetylase) [µM] |
| --- | --- | --- | --- | --- | --- |
| O=C(COc1ccc(C[C@H](NC(=O)CCc2ccccc2)C(=O)Nc2ccccc2)cc1)NO | 0.151 | – | – | – | – |
| CC(C)(C)OC(=O)N[C@@H](Cc1ccc(OCC(=O)NO)cc1)C(=O)Nc1ccccc1 | 0.227 | – | – | – | – |
| N[C@@H](Cc1ccc(OCC(=O)NO)cc1)C(=O)Nc1ccccc1 | 0.467 | – | – | – | – |
| O=C(COc1ccc(C[C@H](NC(=O)OCc2ccccc2)C(=O)Nc2ccccc2)cc1)NO | 0.197 | – | – | – | – |
| COc1ccc(NC(=O)[C@H](Cc2ccc(OCC(=O)NO)cc2)NC(=O)OCc2ccccc2)cc1 | 0.12 | – | – | – | – |
| O=C(COc1ccc(C[C@H](NC(=O)OCc2ccccc2)C(=O)Nc2cccc(Cl)c2)cc1)NO | 0.213 | – | – | – | – |
| COc1ccc(NC(=O)[C@H](Cc2ccc(OCC(=O)NO)cc2)NC(=O)c2ccccc2)cc1 | 0.087 | 2.98 | 24 | 1.53 | 0.358 |
| COc1ccc(NC(=O)[C@H](Cc2ccc(OCC(=O)NO)cc2)NC(=O)Cc2ccccc2)cc1 | 0.063 | 22.3 | > 100 | > 100 | 1.23 |
| COc1ccc(NC(=O)[C@H](Cc2ccc(OCC(=O)NO)cc2)NC(=O)CCc2ccccc2)cc1 | 0.09 | 6.59 | 54.6 | 6.24 | 0.889 |
| COc1ccc(NC(=O)[C@H](Cc2ccc(OCC(=O)NO)cc2)NC(=O)CCCc2ccccc2)cc1 | 0.086 | 14.3 | 97.2 | 57.3 | 1.32 |
| COc1ccc(NC(=O)[C@H](Cc2ccc(OCC(=O)NO)cc2)NCc2ccccc2)cc1 | 1.18 | – | – | – | – |
| COc1ccc(NC(=O)[C@H](Cc2ccc(OCC(=O)NO)cc2)NCCc2ccccc2)cc1 | 0.66 | – | – | – | – |
| COc1ccc(NC(=O)[C@H](Cc2ccc(OCC(=O)NO)cc2)NCCCc2ccccc2)cc1 | 0.922 | – | – | – | – |
